According to ChEMBL document CHEMBL4184151, “In-cell production of a genetically-encoded library based on the θ-defensin RTD-1 using a bacterial expression system” (Bioorg Med Chem, 2018):
Residues, ends and D or L forms follow the SMILES beside them.

Assays:
Lethal factor [1] = target: T1, Lethal factor (Bacillus anthracis, UniProt P15917); test: Inhibition of Bacillus anthracis lethal factor protease using substrate containing CyPet and YPet linked by RRKKVYPYPMEGTIA sequence preincubated for 30 mins followed by substrate addition measured every 2 mins for 3 hrs by FRET assay
T1 sequence (P15917 whole entry): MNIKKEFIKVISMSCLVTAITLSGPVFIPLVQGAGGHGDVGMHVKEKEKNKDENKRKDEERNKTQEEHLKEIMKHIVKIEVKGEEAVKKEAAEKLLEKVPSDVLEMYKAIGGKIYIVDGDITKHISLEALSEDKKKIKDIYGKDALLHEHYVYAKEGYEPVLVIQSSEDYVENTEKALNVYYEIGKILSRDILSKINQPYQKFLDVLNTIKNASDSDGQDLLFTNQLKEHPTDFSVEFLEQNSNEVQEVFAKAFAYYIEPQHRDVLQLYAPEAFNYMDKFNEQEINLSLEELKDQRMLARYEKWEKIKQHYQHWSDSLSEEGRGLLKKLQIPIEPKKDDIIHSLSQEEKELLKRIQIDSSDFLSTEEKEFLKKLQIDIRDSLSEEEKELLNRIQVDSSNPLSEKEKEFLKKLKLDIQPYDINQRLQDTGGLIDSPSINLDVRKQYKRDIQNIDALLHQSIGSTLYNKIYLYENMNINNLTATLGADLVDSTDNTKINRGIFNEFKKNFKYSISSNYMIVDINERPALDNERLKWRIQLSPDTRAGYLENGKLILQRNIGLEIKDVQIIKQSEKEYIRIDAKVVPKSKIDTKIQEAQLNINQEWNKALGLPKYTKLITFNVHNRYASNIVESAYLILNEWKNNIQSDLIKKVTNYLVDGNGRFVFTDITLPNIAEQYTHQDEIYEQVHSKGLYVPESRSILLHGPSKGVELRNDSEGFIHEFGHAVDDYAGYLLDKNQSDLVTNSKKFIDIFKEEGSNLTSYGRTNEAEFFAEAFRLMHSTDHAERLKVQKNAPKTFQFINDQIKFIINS
Method in brief: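 Purified LF (50 nM) in pH 7.2 buffer (10 μM CaCl2, 10 μM MgCl2, 20 μM ZnCl2, 20 mM sodium phosphate, 100 mM NaCl) preincubated at room temperature with inhibitor (1 nM–10 μM). FRET substrate added to 10 nM final. Read at 405 nm excitation, 535 nm intensity ratio It/I0. Initial velocities were normalised to uninhibited LF, and IC50 came from a variable-slope log(inhibitor)–response fit.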

Lethal factor [2] = target: T1, Lethal factor; test: Non-competitive inhibition of Bacillus anthracis lethal factor protease using substrate containing CyPet and YPet linked by RRKKVYPYPMEGTIA sequence preincubated for 30 mins followed by substrate addition measured every 2 mins for 3 hrs by FRET assay
Method in brief: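 Ki was derived from the IC50 with the non-competitive tight-binding relation Ki = IC50 − E0/2, where E0 is the enzyme concentration (50 nM LF). The IC50 comes from the FRET assay: pH 7.2 Ca/Mg/Zn phosphate–NaCl buffer, inhibitor 1 nM–10 μM, 10 nM substrate, 405 nm excitation, 535 nm read, initial velocities fitted to a variable-slope curve.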

SMILES | IC50 (Lethal factor [1]) | Ki (Lethal factor [2])
CC[C@H](C)[C@H](NC(=O)[C@H](CS)NC(=O)[C@H](CCCNC(=N)N)NC(=O)[C@H](CS)NC(=O)[C@@H](NC(=O)CNC(=O)[C@H](Cc1cnc[nH]1)NC(=O)[C@H](CC(C)C)NC(=O)[C@H](CS)NC(=O)[C@H](C)NC(=O)[C@H](CS)NC(=O)[C@H](CCCNC(=N)N)NC(=O)[C@H](CS)NC(=O)[C@H](Cc1ccccc1)NC(=O)CN)C(C)C)C(=O)N[C@@H](CS)C(=O)N[C@H](C(=O)N[C@@H](CCCNC(=N)N)C(=O)O)[C@@H](C)O (H-GFCRCACLHGVCRCICTR-OH) | 971 nM | 946 nM
CC[C@H](C)[C@H](NC(=O)[C@H](CS)NC(=O)[C@H](CC(=O)O)NC(=O)[C@H](CS)NC(=O)[C@H](CO)NC(=O)[C@H](CO)NC(=O)[C@H](CCCNC(=N)N)NC(=O)CNC(=O)[C@H](CS)NC(=O)[C@H](Cc1ccccc1)NC(=O)[C@H](CS)NC(=O)[C@H](CCCNC(=N)N)NC(=O)[C@H](CS)NC(=O)[C@H](Cc1ccccc1)NC(=O)CN)C(=O)N[C@@H](CS)C(=O)N[C@H](C(=O)N[C@@H](CCCNC(=N)N)C(=O)O)[C@@H](C)O (H-GFCRCFCGRSSCDCICTR-OH) | 1200 nM | 1170 nM
CC[C@H](C)[C@H](NC(=O)[C@H](CS)NC(=O)[C@H](CCCNC(=N)N)NC(=O)[C@H](CS)NC(=O)[C@@H](NC(=O)CNC(=O)[C@H](CCCNC(=N)N)NC(=O)[C@H](CCCNC(=N)N)NC(=O)[C@H](CS)NC(=O)[C@H](CC(C)C)NC(=O)[C@H](CS)NC(=O)[C@H](CCCNC(=N)N)NC(=O)[C@H](CS)NC(=O)[C@H](Cc1ccccc1)NC(=O)CN)C(C)C)C(=O)N[C@@H](CS)C(=O)N[C@H](C(=O)N[C@@H](CCCNC(=N)N)C(=O)O)[C@@H](C)O (H-GFCRCLCRRGVCRCICTR-OH) | 406 nM | 381 nM
CC[C@H](C)[C@H](NC(=O)[C@H](CS)NC(=O)[C@H](Cc1c[nH]c2ccccc12)NC(=O)[C@H](CS)NC(=O)CNC(=O)[C@H](Cc1ccc(O)cc1)NC(=O)[C@H](CCCNC(=N)N)NC(=O)[C@H](CO)NC(=O)[C@H](CS)NC(=O)[C@@H]1CCCN1C(=O)[C@H](CS)NC(=O)[C@H](CCCNC(=N)N)NC(=O)[C@H](CS)NC(=O)[C@H](Cc1ccccc1)NC(=O)CN)C(=O)N[C@@H](CS)C(=O)N[C@H](C(=O)N[C@@H](CCCNC(=N)N)C(=O)O)[C@@H](C)O (H-GFCRCPCSRYGCWCICTR-OH) | 971 nM | 946 nM
